Data from article PMC3286593 (Cancer Chemotherapy and Pharmacology, 2011).

Columns and labels:
[1] = test system: patients with advanced solid malignancies; assay: Dose delays, dose reductions and relative dose intensity; format: in vivo, human; conditions: for Cycles with dose reductions: Schedule 2/1
Procedure, shortened: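 Grade 3/4 toxicity attributed to either drug allowed intra-patient dose reduction at the investigator's discretion, up to 2 reductions per drug. […] Relative dose intensity was actual/intended dose intensity. Results were summarised descriptively per cycle and per patient.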

[2] = test system: patients with advanced solid malignancies; assay: Phase I 3 + 3 dose escalation: MTD and dose-limiting toxicities; format: in vivo, human; conditions: for Pemetrexed dose at MTD: q3w; for MTD of sunitinib: with pemetrexed 500 mg/m^2 q3w
Procedure, shortened: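 Open-label multicentre 3 + 3 escalation. […] A DLT was a grade 3/4 drug-related toxicity in cycle 1 (NCI CTCAE v3.0). MTD was the highest dose with 0/3 or ≤1/6 DLTs.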

[3] = test system: NSCLC NCI-H460 xenograft models; conditions: cited from earlier work
[4] = test system: NSCLC; conditions: single-agent sunitinib on Schedule 4/2; cited from earlier work
[5] = test system: patients with advanced solid malignancies; assay: Safety: adverse events; format: in vivo, human
[6] = test system: VEGFR and PDGFR phosphorylation; conditions: cited from earlier work
[7] = NSCLC expansion cohort (n = 15)

Nc1nc2[nH]cc(CCc3ccc(C(=O)N[C@@H](CCC(=O)O)C(=O)O)cc3)c2c(=O)[nH]1 [pemetrexed]
Patients with a pemetrexed dose delay ([1]; CDD schedule MTD): 12 patients
Patients with a pemetrexed dose reduction to 400 mg/m^2 ([1]; CDD schedule MTD): 6 patients
Cycles with pemetrexed dose reduction ([1]; NSCLC expansion cohort): 6 cycles
Patients with at least one pemetrexed dose reduction to 400 mg/m^2 ([1]; NSCLC expansion cohort): 3 patients
Cycles with dose reductions [1]: 3 cycles
Cycles with pemetrexed dose reduction ([1]; original CDD schedule MTD): 13 cycles
Pemetrexed dose at MTD ([2]; with sunitinib 37.5 mg/day CDD schedule): 500 mg/m^2
Pemetrexed dose at MTD ([2]; with sunitinib 50 mg/day Schedule 2/1): 500 mg/m^2
Effect on antitumor activity of sunitinib [3]: enhanced its antitumor activity

CCN(CC)CCNC(=O)c1c(C)[nH]c(/C=C2\C(=O)Nc3ccc(F)cc32)c1C [sunitinib]
Patients with a sunitinib dose reduction to 25 mg ([1]; CDD schedule MTD): 12 patients
Patients with at least one sunitinib dose delay ([1]; CDD schedule MTD): 12 patients
Patients who discontinued sunitinib due to AEs ([1]; CDD schedule MTD, abdominal pain, seizure, thrombocytopenia): Three
Cycles with sunitinib dose reductions [1, 7]: 22 cycles
Patients with at least one sunitinib dose reduction to 25 mg [1, 7]: 7 patients
Cycles with dose reductions [1]: 6 cycles
Cycles with sunitinib dose reductions ([1]; original CDD schedule MTD cohort (n = 7)): 23 cycles
ORR [4]: 11.1%
Serious AEs considered related to sunitinib treatment ([5]; CDD schedule at the MTD, one event of each in separate patients): febrile neutropenia (DLT), pancreatitis, pain, gastroenteritis, and muscular weakness
Serious AEs considered related to sunitinib treatment ([5]; Schedule 2/1, all n = 1): febrile neutropenia (DLT), tumor perforation, and pyrexia
Target plasma concentrations required to inhibit VEGFR and PDGFR phosphorylation [6]: 50 to 100 ng/mL
MTD of sunitinib ([2]; CDD schedule): 37.5 mg/day
MTD of sunitinib ([2]; Schedule 2/1): 50 mg/day
Tumor growth [3]: decreased tumor growth
